Measured values: ChEMBL document CHEMBL4251640, “Antimalarial naphthoquinones. Synthesis via click chemistry, in vitro activity, docking to PfDHODH and SAR of lapachol-based compounds” (Eur J Med Chem, 2018)

Assays:
[1] = Selectivity index, CC50 for human HepG2 cells to IC50 for chloroquine-resistant/mefloquine-sensitive Plasmodium falciparum W2 ring stage forms; format: toxicity; details: read-out: Ratio CC50/IC50
In short: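 HepG2 cytotoxicity: cells in RPMI 1640 with 5% FBS, trypsinized and plated. Compounds at 0.02% DMSO final, four serial-dilution concentrations, 24 h at 37 °C. MTT added for 90 min, formazan dissolved in DMSO, read at 570 nm. Duplicates. CC50 taken as the concentration killing 50% of cells. SI = CC50/IC50 against W2, with IC50 from the 48 h pLDH assay.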

Plasmodium falciparum = assay: Antimalarial activity against chloroquine-resistant/mefloquine-sensitive Plasmodium falciparum W2 ring stage forms infected in human erythrocytes assessed as reduction in parasite growth after 48 hrs by parasite LDH release assay; format: functional, organism-based; details: W2, 48 h
In short: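 Sorbitol-synchronized ring-stage parasites in human erythrocytes (culture kept at 37 °C, candle jar, RPMI with hypoxanthine, HEPES, 10% human plasma) plated at 2% parasitemia, 1% hematocrit with drugs diluted from DMSO stock. Incubated 48 h, frozen -20 °C 24 h, thawed. Lysate given Malstat plus NBT/PES for 1 h at 37 °C in the dark, A570 read. Triplicates. IC50 from sigmoidal dose-response fit versus drug-free controls.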

[2] = Cytotoxicity against human HepG2 cells assessed as reduction in cell viability after 24 hrs by MTT assay; format: cell-based
In short: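 HepG2 hepatoma cells kept at 37 °C, 5% CO2 in RPMI 1640 with 5% FBS, penicillin and streptomycin; trypsinized and plated in 96-well plates. Samples diluted in medium at 0.02% DMSO final, four serial concentrations; 24 h at 37 °C, then MTT (5 mg/ml in PBS) 90 min, formazan dissolved in DMSO, absorbance 570 nm. Duplicate; CC50 = concentration killing 50% of cells.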

| Structure (SMILES) | selectivity ratio [1] | IC50 (Plasmodium falciparum) [µM] | CC50 at 24 h [2] [µM] |
| --- | --- | --- | --- |
| O=C1C(O)=C([C@H]2CC[C@H](c3ccc(Cl)cc3)CC2)C(=O)c2ccccc21 [ATOVAQUONE] | > 328 | 0.00122 | > 40 |
| CC(C)=CCC1=C(OCc2cn(C3C[C@@H](CO)O[C@H]3n3cc(C)c(=O)[nH]c3=O)nn2)C(=O)c2ccccc2C1=O (stereo partly specified) | 4.5 | 13.6 | 60.7 |
| CC(C)=CCC1=C(OCc2cn(-c3ccc(C#N)cc3)nn2)C(=O)c2ccccc2C1=O | 84.2 | 8.4 | 707 |
| CCN(CC)CCCC(C)Nc1ccnc2cc(Cl)ccc12 (stereo unspecified) [CHLOROQUINE] |  |  | 393 |
| CC(C)=CCC1=C(OCc2cn(-c3cccnc3)nn2)C(=O)c2ccccc2C1=O | 198 | 5.2 | 1030 |
| COc1cc([N+](=O)[O-])ccc1-n1cc(COC2=C(CC=C(C)C)C(=O)c3ccccc3C2=O)nn1 | 171 | 4.1 | 701 |
| CC(C)=CCC1=C(OCc2cn(-c3ccc([N+](=O)[O-])cc3)nn2)C(=O)c2ccccc2C1=O | 46.1 | 11.7 | 540 |
| CC(C)=CCC1=C(OCc2cn(Cc3ccccc3)nn2)C(=O)c2ccccc2C1=O | 53 | 7.8 | 414 |
| COc1ccc(-n2cc(COC3=C(CC=C(C)C)C(=O)c4ccccc4C3=O)nn2)c([N+](=O)[O-])c1 | 64.8 | 8.2 | 532 |
| CC(C)=CCC1=C(OCc2cn(C3CCN(C(=O)OC(C)(C)C)CC3)nn2)C(=O)c2ccccc2C1=O | 34 | 4 | 136 |
| CC(C)=CCC1=C(OCc2cn(-c3ccccc3C)nn2)C(=O)c2ccccc2C1=O | 13.6 | 18.8 to 19.4 | 256 |
| CC(C)=CCC1=C(OCc2cn(Cc3ccccn3)nn2)C(=O)c2ccccc2C1=O | 75.6 | 8.7 | 658 |
| CC(C)=CCC1=C(OCc2cn(-c3ccc(S(N)(=O)=O)cc3)nn2)C(=O)c2ccccc2C1=O | < 4.6 | > 105 | 483 |
| COc1ccc(-n2cc(COC3=C(CC=C(C)C)C(=O)c4ccccc4C3=O)nn2)cc1 | 14.1 | 14.2 | 200 |
| CC(C)=CCC1=C(OCc2cn(C3CCNCC3)nn2)C(=O)c2ccccc2C1=O | 124 | 4.6 | 570 |
| CC(C)=CCC1=C(O)C(=O)c2ccccc2C1=O [LAPACHOL] | > 33.4 | 124 | > 4130 |
| CC(C)=CCC1=C(OCc2cn(-c3ccc(Cl)cc3)nn2)C(=O)c2ccccc2C1=O | 118 | 9.8 | 1150 |
| C#CCOC1=C(CC=C(C)C)C(=O)c2ccccc2C1=O | 113 | 8.2 | 924 |
| CC(C)=CCC1=C(OCc2cn(-c3ccccc3)nn2)C(=O)c2ccccc2C1=O | 5.2 | 19.1 | 100 |
| CC(C)=CCC1=C(OCc2cn(-c3cccc(F)c3)nn2)C(=O)c2ccccc2C1=O | 31.5 | 8.4 | 265 |
| CC(C)=CCC1=C(OCc2cn(-c3ccnc4cc(Cl)ccc34)nn2)C(=O)c2ccccc2C1=O | 129 | 15.1 | 1940 |
